Tests used:
Format in all cases: functional
Conditions in all cases: read-out: Activity
[1] = tested on: MDA-MB-435; assay: Growth inhibition of human MDA-MB-435 cells assessed as cell growth at 10 uM incubated for 48 hrs by sulforhodamine B assay relative to control
In short: (§1)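 Submitted to the NCI Developmental Therapeutics Program for the NCI60 human tumour cell line panel. First screen at a single 10 µM concentration. Read-out is growth relative to untreated control cells set at 100%.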

[2] = tested on: SF-268; assay: Growth inhibition of human SF-268 cells assessed as cell growth at 10 uM incubated for 48 hrs by sulforhodamine B assay relative to control
In short: (§2)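 Run by the NCI Developmental Therapeutics Program as part of its 60-line human tumour panel. Each compound tested at a single 10 µM dose. Growth expressed as % relative to untreated control cells (100%).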

[3] = tested on: HOP-92; assay: Growth inhibition of human HOP-92 cells assessed as cell growth at 10 uM incubated for 48 hrs by sulforhodamine B assay relative to control; in short: as §1
[4] = tested on: SN12C; assay: Growth inhibition of human SN12C cells assessed as cell growth at 10 uM incubated for 48 hrs by sulforhodamine B assay relative to control; in short: as §2
[5] = tested on: RPMI-8226; assay: Growth inhibition of human RPMI-8226 cells assessed as cell growth at 10 uM incubated for 48 hrs by sulforhodamine B assay relative to control; in short: as §2
[6] = tested on: CCRF-CEM; assay: Growth inhibition of human CCRF-CEM cells assessed as cell growth at 10 uM incubated for 48 hrs by sulforhodamine B assay relative to control
In short: (§3)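 NCI Developmental Therapeutics Program NCI60 panel. Compounds that were active in the 10 µM one-dose screen went on to dose–response testing. Growth at each concentration is expressed relative to untreated control (100%). GI50 (concentration giving 50% of maximal inhibition of proliferation) and TGI (concentration giving total growth inhibition) were derived from the curves.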

[7] = tested on: Malme-3M; assay: Growth inhibition of human Malme-3M cells assessed as cell growth at 10 uM incubated for 48 hrs by sulforhodamine B assay relative to control; in short: as §1
[8] = tested on: UO-31; assay: Growth inhibition of human UO-31 cells assessed as cell growth at 10 uM incubated for 48 hrs by sulforhodamine B assay relative to control; in short: as §2
[9] = tested on: RXF 393; assay: Growth inhibition of human RXF 393 cells assessed as cell growth at 10 uM incubated for 48 hrs by sulforhodamine B assay relative to control; in short: as §2
[10] = tested on: OVCAR-3; assay: Growth inhibition of human OVCAR-3 cells assessed as cell growth at 10 uM incubated for 48 hrs by sulforhodamine B assay relative to control; in short: as §2
[11] = tested on: UACC-257; assay: Growth inhibition of human UACC-257 cells assessed as cell growth at 10 uM incubated for 48 hrs by sulforhodamine B assay relative to control; in short: as §2
[12] = tested on: SF-539; assay: Growth inhibition of human SF-539 cells assessed as cell growth at 10 uM incubated for 48 hrs by sulforhodamine B assay relative to control; in short: as §2
[13] = tested on: OVCAR-8; assay: Growth inhibition of human OVCAR-8 cells assessed as cell growth at 10 uM incubated for 48 hrs by sulforhodamine B assay relative to control; in short: as §2
[14] = tested on: MOLT-4; assay: Growth inhibition of human MOLT-4 cells assessed as cell growth at 10 uM incubated for 48 hrs by sulforhodamine B assay relative to control; in short: as §1
[15] = tested on: OVCAR-4; assay: Growth inhibition of human OVCAR-4 cells assessed as cell growth at 10 uM incubated for 48 hrs by sulforhodamine B assay relative to control; in short: as §2
[16] = tested on: PC-3; assay: Growth inhibition of human PC-3 cells assessed as cell growth at 10 uM incubated for 48 hrs by sulforhodamine B assay relative to control; in short: as §2
[17] = tested on: LOX IMVI; assay: Growth inhibition of human LOX IMVI cells assessed as cell growth at 10 uM incubated for 48 hrs by sulforhodamine B assay relative to control; in short: as §1
[18] = tested on: SNB-19; assay: Growth inhibition of human SNB-19 cells assessed as cell growth at 10 uM incubated for 48 hrs by sulforhodamine B assay relative to control; in short: as §2
[19] = tested on: T47D; assay: Growth inhibition of human T47D cells assessed as cell growth at 10 uM incubated for 48 hrs by sulforhodamine B assay relative to control; in short: as §2
[20] = tested on: UACC-62; assay: Growth inhibition of human UACC-62 cells assessed as cell growth at 10 uM incubated for 48 hrs by sulforhodamine B assay relative to control; in short: as §2
[21] = tested on: NCI-H460; assay: Growth inhibition of human NCI-H460 cells assessed as cell growth at 10 uM incubated for 48 hrs by sulforhodamine B assay relative to control; in short: as §1
[22] = tested on: IGROV-1; assay: Growth inhibition of human IGROV-1 cells assessed as cell growth at 10 uM incubated for 48 hrs by sulforhodamine B assay relative to control; in short: as §1
[23] = tested on: MDA-MB-231; assay: Growth inhibition of human MDA-MB-231 cells assessed as cell growth at 10 uM incubated for 48 hrs by sulforhodamine B assay relative to control; in short: as §1
[24] = tested on: HCT-15; assay: Growth inhibition of human HCT-15 cells assessed as cell growth at 10 uM incubated for 48 hrs by sulforhodamine B assay relative to control; in short: as §1
[25] = tested on: SK-MEL-5; assay: Growth inhibition of human SK-MEL-5 cells assessed as cell growth at 10 uM incubated for 48 hrs by sulforhodamine B assay relative to control; in short: as §2
[26] = tested on: OVCAR-5; assay: Growth inhibition of human OVCAR-5 cells assessed as cell growth at 10 uM incubated for 48 hrs by sulforhodamine B assay relative to control; in short: as §2
[27] = tested on: Hs-578T; assay: Growth inhibition of human Hs-578T cells assessed as cell growth at 10 uM incubated for 48 hrs by sulforhodamine B assay relative to control; in short: as §1
[28] = tested on: SW-620; assay: Growth inhibition of human SW-620 cells assessed as cell growth at 10 uM incubated for 48 hrs by sulforhodamine B assay relative to control; in short: as §2
[29] = tested on: NCI-H322M; assay: Growth inhibition of human NCI-H322M cells assessed as cell growth at 10 uM incubated for 48 hrs by sulforhodamine B assay relative to control; in short: as §1
[30] = tested on: NCI/ADR-RES; assay: Growth inhibition of human NCI/ADR-RES cells assessed as cell growth at 10 uM incubated for 48 hrs by sulforhodamine B assay relative to control; in short: as §1
[31] = tested on: A498; assay: Growth inhibition of human A498 cells assessed as cell growth at 10 uM incubated for 48 hrs by sulforhodamine B assay relative to control; in short: as §3
[32] = tested on: MCF7; assay: Growth inhibition of human MCF7 cells assessed as cell growth at 10 uM incubated for 48 hrs by sulforhodamine B assay relative to control; in short: as §1
[33] = tested on: NCI-H226; assay: Growth inhibition of human NCI-H226 cells assessed as cell growth at 10 uM incubated for 48 hrs by sulforhodamine B assay relative to control; in short: as §1
[34] = tested on: K562; assay: Growth inhibition of human K562 cells assessed as cell growth at 10 uM incubated for 48 hrs by sulforhodamine B assay relative to control; in short: as §1
[35] = tested on: SNB-75; assay: Growth inhibition of human SNB-75 cells assessed as cell growth at 10 uM incubated for 48 hrs by sulforhodamine B assay relative to control; in short: as §2
[36] = tested on: COLO 205; assay: Growth inhibition of human COLO 205 cells assessed as cell growth at 10 uM incubated for 48 hrs by sulforhodamine B assay relative to control; in short: as §3

Structure (SMILES)	growth at 10 µM [1] [%]	growth at 10 µM [2] [%]	growth at 10 µM [3] [%]	growth at 10 µM [4] [%]	growth at 10 µM [5] [%]	growth at 10 µM [6] [%]	growth at 10 µM [7] [%]	growth at 10 µM [8] [%]	growth at 10 µM [9] [%]	growth at 10 µM [10] [%]	growth at 10 µM [11] [%]	growth at 10 µM [12] [%]	growth at 10 µM [13] [%]	growth at 10 µM [14] [%]	growth at 10 µM [15] [%]	growth at 10 µM [17] [%]	growth at 10 µM [18] [%]	growth at 10 µM [19] [%]	growth at 10 µM [21] [%]	growth at 10 µM [22] [%]	other results
Cc1cc(C)c(NC(=O)c2sc3nc4c(cc3c2N)CN(Cc2ccccc2)CC4)c(C)c1	-11	42	12	36	13	12	28	37	5	5	44	-11	30	21	44	29	44	12	7	42	growth at 10 µM [16]: 25%; growth at 10 µM [20]: 37%; growth at 10 µM [23]: 38%; growth at 10 µM [24]: 12%; growth at 10 µM [25]: 3%; growth at 10 µM [26]: 54%; growth at 10 µM [27]: 15%; growth at 10 µM [28]: 13%; growth at 10 µM [29]: 47%; growth at 10 µM [30]: -18%; growth at 10 µM [31]: -7%; growth at 10 µM [32]: 8%; growth at 10 µM [33]: 36%; growth at 10 µM [34]: 13%
Cc1ccc(NC(=O)c2sc3nc4c(cc3c2N)C(=O)CCC4)cc1C	-67	42.7	50	35	-2	-6	47	45	-18	-17	54.2	-18	31	27.6	32	39.2	31	24.1	4	23.9	growth at 10 µM [35]: -10.3%; growth at 10 µM [23]: 22%; growth at 10 µM [24]: 27%; growth at 10 µM [25]: 16%; growth at 10 µM [26]: 21%; growth at 10 µM [27]: 18%; growth at 10 µM [36]: -63%; growth at 10 µM [28]: 15%; growth at 10 µM [29]: 35%; growth at 10 µM [30]: 9%; growth at 10 µM [31]: -16%; growth at 10 µM [32]: 10.7%; growth at 10 µM [33]: 56%; growth at 10 µM [34]: 5%
CN1CCc2nc3sc(C(N)=O)c(N)c3c(-c3cccs3)c2C1	10	10	-4	11	12	10	16	11	-43	-22	10	-18	7	9	41	3	19	8	6	18	growth at 10 µM [35]: -10%; growth at 10 µM [16]: 21%; growth at 10 µM [20]: -21%; growth at 10 µM [23]: 28%; growth at 10 µM [24]: 10%; growth at 10 µM [25]: -25%; growth at 10 µM [27]: 6%; growth at 10 µM [36]: -54%; growth at 10 µM [28]: 7%; growth at 10 µM [29]: 15%; growth at 10 µM [30]: 19%; growth at 10 µM [31]: -15%; growth at 10 µM [32]: 12%; growth at 10 µM [33]: 11%; growth at 10 µM [34]: 30%

Source: ChEMBL document CHEMBL4715736, “Identification of anticancer agents based on the thieno[2,3-b]pyridine and 1H-pyrazole molecular scaffolds” (2016)
